PMC6221542 (Science Advances, 2018)
Entries after “also recorded” stand apart in the source; their conditions may differ. Where no end group is shown, it is not given here.

Tests used:
SUV91 chromodomain = assay: Peptide microarray binding, SUV91; set-up: species or system human
Method in brief: (§1)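 Array of 467 unmodified and modified peptides (desalted, mass-spectrometry checked) printed in triplicate spots on glass slides and probed with chromodomain proteins. Signal intensities converted to z scores per chromodomain using all its intensities: z = (x − mean)/SD. Hierarchical clustering grouped chromodomains into three categories and peptides into six clusters by binding preference.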

H3K9me3 = conditions: read-out: Kd H3K9me3; reported Kd of CBX chromodomains; cited from earlier work
[1] = tested on: methylated H3K9 and H3K27 peptides; assay: Peptide microarray, chromodomain binding profile; set-up: species or system human
Method in brief: as §1

| Substance | binding to SUV91 chromodomain (in words) (SUV91 chromodomain) | Kd (H3K9me3) [µM] | binding profile toward methylated H3K9 / H3K27 peptides (in words) [1] |
| --- | --- | --- | --- |
| [Ahx]AATASCLIC[K_Me3]YAA [methylated SIRT1 sequence] | showed binding | – | – |
| WT CBX1: WT CBX1 chromodomain, GST fusion, cloned sequence 20-73 | – | 5 | bound predominantly to all three methylated H3K9 peptides |
| CBX4: CBX4 chromodomain, GST fusion, cloned sequence 8-65 (EHVFAVESIEKKRIRKGRVEYLVKWRGWSPKYNTWEPEENILDPRLLIAFQNRERQEQ; also: GST fusion, end not given here; UniProt O00257 8-65, looked up, fragment) | – | – | binding to both methylated H3K9 and H3K27 was confirmed |
| CBX8: CBX8 chromodomain, GST fusion, cloned sequence 8-61 (ERVFAAEALLKRRIRKGRMEYLVKWKGWSQKYSTWEPEENILDARLLAAFEERE; also: GST fusion, end not given here; UniProt Q9HC52 8-61, looked up, fragment) | – | – | binding to both methylated H3K9 and H3K27 was confirmed; also recorded: showed signals with di- and trimethylated peptides at both sites |
| CBX6: CBX6 chromodomain, GST fusion, cloned sequence 8-65 (ERVFAAESIIKRRIRKGRIEYLVKWKGWAIKYSTWEPEENILDSRLIAAFEQKERERE; also: GST fusion, end not given here; UniProt O95503 8-65, looked up, fragment) | – | – | binding to both methylated H3K9 and H3K27 was confirmed; also recorded: showed signals with di- and trimethylated peptides at both sites |
| CBX2: CBX2 chromodomain, GST fusion, cloned sequence 9-66 (EQVFAAECILSKRLRKGKLEYLVKWRGWSSKHNSWEPEENILDPRLLLAFQKKEHEKE; also: GST fusion, end not given here; UniProt Q14781 9-66, looked up, fragment) | – | – | binding to both methylated H3K9 and H3K27 was confirmed; also recorded: higher H3K27 signal intensity compared with those of H3K9 |
